Measured values published in ChEMBL document CHEMBL5154945, “Discovery and Optimization of Pyrrolopyrimidine Derivatives as Selective Disruptors of the Perinucleolar Compartment, a Marker of Tumor Progression toward Metastasis” (J Med Chem, 2022).

Experiments:
[1] = Microsomal stability in CD1 mouse liver microsomes assessed as half life measured upto 60 mins in presence of NADPH by LC-MS analysis; details: for t1/2: mouse, microsomes, 1 h; for half-life at 1 h: CD1, mouse, liver microsomes
[2] = tested on: PC-3M; test: Anticancer activity in human PC-3M cells expressing PTB/GFP fusion protein assessed as perinucleolar compartment disassembly and measured after 24 hrs by Hoechst 33342 staining based microscopic method; type: functional, cell-based
In short: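 Imaged by high-content microscopy. Nuclei with PNC spots ≥3 and >0 scored positive. PNC prevalence % = PNC-positive nuclei/total nuclei ×100, normalized to DMSO (0% activity) and 0% PNC (−100%). IC50 from concentration-response.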

[3] = Permeability of the compound at pH 7.4 incubated for 30 mins by UV plate reader based PAMPA assay; details: for permeability: pampa, pH 7.4, 0.5 h; for Papp at 0.5 h: PAMPA, pH 7.4

SMILES | t1/2 [1] | IC50 ([2]; read-out: pIC50 (converted)) | permeability [3] | IC50 ([2]; read-out: IC50) | half-life at 1 h [1] | Papp at 0.5 h [3]
N=c1c2c(-c3ccccc3)c(-c3ccccc3)n(Cc3ccc(S(N)(=O)=O)cc3)c2ncn1CC1CCOCC1 | 8.3 min | 25.1 µM | < 1 10^-6 cm/s | – | – | –
N=c1c2c(-c3ccccc3)c(-c3ccccc3)n(Cc3ccccc3)c2ncn1CCCN1CCN(c2ccccc2)CC1 | 14 min | 23.4 µM | > 1000 10^-6 cm/s | – | – | –
N#Cc1c(-c2ccccc2)c(-c2ccccc2)n(Cc2ccccc2)c1N | 13.3 min | – | 62 10^-6 cm/s | > 20 µM | – | –
N=c1c2c3c(n(CCc4ccccc4)c2ncn1[C@H]1CC[C@H](O)CC1)CCCC3 | 86.5 min | – | 204.6 10^-6 cm/s | > 20 µM | – | –
N=c1c2c(-c3ccccc3)cn(Cc3ccccc3)c2ncn1CCO | 9.2 min | – | 1270.9 10^-6 cm/s | > 20 µM | – | –
CO[C@H]1CC[C@H](n2cnc3c(c(-c4ccccc4)c(-c4ccccc4)n3Cc3ccc(OC(F)(F)F)cc3)c2=N)CC1 | – | 1.1 µM | – | – | – | –
N=c1c2c(-c3ccccc3)c(-c3ccccc3)n(CC3CCCCC3)c2ncn1C1CCOCC1 | – | 2 µM | – | – | – | –
COc1ccc(Cn2c(-c3ccccc3)c(-c3ccccc3)c3c(=N)n(CC4CCCO4)cnc32)cc1 (stereo unspecified) | 9.4 min | 8.51 µM | > 1000 10^-6 cm/s | – | – | –
CCO/C=N/c1c(C#N)c(-c2ccccc2)c(-c2ccccc2)n1Cc1ccccc1 | – | – | – | > 20 µM | – | –
N=c1c2c(-c3ccccc3)c(-c3ccccc3)n(Cc3ccc(OC(F)(F)F)cc3)c2ncn1CCCO | – | 4.37 µM | > 1000 10^-6 cm/s | – | – | –
N=c1c2c(-c3ccccc3)c(-c3ccccc3)n(CCc3ccccc3)c2ncn1CC1CCOC1 (stereo unspecified) | 6.9 min | 10.7 µM | > 1000 10^-6 cm/s | – | – | –
N=c1c2c(-c3ccccc3)c(-c3ccccc3)n(CC3CCCCC3)c2ncn1CCCO | – | 26.9 µM | > 1000 10^-6 cm/s | – | – | –
COc1ccc(-c2c(-c3ccc(OC)cc3)n(Cc3ccccc3)c3ncn([C@@H]4CCCC[C@H]4O)c(=N)c23)cc1 (mixture of isomers) | 29.2 min | – | > 1000 10^-6 cm/s | > 20 µM | – | –
N=c1c2c(-c3ccccc3)c(-c3ccccc3)n(Cc3ccc(S(N)(=O)=O)cc3)c2ncn1C1CCOCC1 | 70 min | 1.17 µM | – | – | – | > 1000 ×10⁻⁶ cm/s
Cc1c(C)n(Cc2ccccc2)c2ncn([C@H]3CC[C@H](O)CC3)c(=N)c12 | – | – | < 1 10^-6 cm/s | > 20 µM | 120 min | –
C[C@H]([C@@H](O)c1ccccc1)n1cnc2c(c(-c3ccccc3)c(-c3ccccc3)n2Cc2ccccc2)c1=N | 6.4 min | – | 606 10^-6 cm/s | > 20 µM | – | –
COc1ccc(-c2c(-c3ccc(OC)cc3)n(Cc3ccccc3)c3ncn(CC4CCOC4)c(=N)c23)cc1 (stereo unspecified) | 16.5 min | – | > 1000 10^-6 cm/s | > 20 µM | – | –
COc1ccc(-c2c(-c3ccc(OC)cc3)n(Cc3ccccc3)c3ncn([C@H]4CC[C@H](OC)CC4)c(=N)c23)cc1 | – | – | > 1000 10^-6 cm/s | > 20 µM | – | –
N=c1c2c3c(n(CCc4ccccc4)c2ncn1CCCO)CCCC3 | – | – | – | > 20 µM | 4.5 min | 883 ×10⁻⁶ cm/s
COc1ccc(Cn2c(-c3ccccc3)c(-c3ccccc3)c3c(=N)n(CC4CCOCC4)cnc32)cc1 | 13 min | 9.33 µM | 1266.09 10^-6 cm/s | – | – | –

SMILES | t1/2 [1] | IC50 ([2]; read-out: pIC50 (converted)) | permeability [3] | IC50 ([2]; read-out: IC50) | half-life at 1 h [1] | Papp at 0.5 h [3]
N=c1c2c(-c3ccccc3)c(-c3ccccc3)n(Cc3ccccc3)c2ncn1[C@H]1CC[C@@H](O)CC1 | 52.3 min | 0.832 µM | > 1000 10^-6 cm/s | – | – | –
N=c1c2c(-c3ccccc3)c(-c3ccccc3)n(CC3CCCCC3)c2ncn1[C@H]1CC[C@H](O)CC1 | – | 2.75 µM | – | – | – | –
N=c1c2c(-c3ccccc3)c(-c3ccccc3)n(CC3CC3)c2ncn1CCCO | 25.4 min | – | > 1000 10^-6 cm/s | 6.31 µM | – | –
N=c1c2c(-c3ccccc3)c(-c3ccccc3)n(Cc3ccccc3)c2ncn1[C@H](CO)Cc1ccccc1 | 5.5 min | – | < 1 10^-6 cm/s | > 20 µM | – | –
N=c1c2c(-c3ccc4c(c3)OCO4)c(-c3ccc4c(c3)OCO4)n(Cc3ccccc3)c2ncn1C1CCOCC1 | – | – | – | > 20 µM | – | –
COc1ccc(Cn2c(-c3ccccc3)c(-c3ccccc3)c3c(=N)n(C4CCOCC4)cnc32)cc1 | – | 0.174 µM | – | – | – | –
N=c1c2c(-c3ccccc3)c(-c3ccccc3)n(Cc3ccccc3)c2ncn1[C@@H]1CCCC[C@H]1O (relative stereo) | 28.8 min | 0.501 µM | > 1000 10^-6 cm/s | – | – | –
N=c1c2c(-c3ccccc3)c(-c3ccccc3)n(CC3CC3)c2ncn1CC1CCOCC1 | 16.3 min | 33.9 µM | > 1000 10^-6 cm/s | – | – | –
N=c1c2c(-c3ccccc3)c(-c3ccccc3)n(CC3CC3)c2ncn1C1CCOCC1 | 68 min | 0.832 µM | > 1000 10^-6 cm/s | – | – | –
COc1ccc(Cn2c(-c3ccccc3)c(-c3ccccc3)c3c(=N)n([C@H]4CC[C@H](O)CC4)cnc32)cc1 | – | 0.158 µM | > 1000 10^-6 cm/s | – | 120 min | –
N=c1c2c(-c3ccccc3)c(-c3ccccc3)n(Cc3ccccc3)c2ncn1C1CCN(Cc2ccccc2)CC1 | 32.2 min | 5.01 µM | – | – | – | –
Cc1c(C)n(Cc2ccccc2)c2ncn(C3CCOCC3)c(=N)c12 | 26.9 min | – | 1683.3 10^-6 cm/s | > 20 µM | – | –
N=c1c2c(-c3ccccc3)c(-c3ccccc3)n(Cc3ccc(S(N)(=O)=O)cc3)c2ncn1CCCO | 26.7 min | – | < 1 10^-6 cm/s | – | – | –
COc1ccc(-c2c(-c3ccc(OC)cc3)n(Cc3ccccc3)c3ncn(CCCO)c(=N)c23)cc1 | – | – | – | > 20 µM | – | > 1000 ×10⁻⁶ cm/s
OCCCNc1ncnc2c1c(-c1ccccc1)c(-c1ccccc1)n2Cc1ccccc1 | – | – | – | > 20 µM | – | –
O[C@H]1CC[C@H](Nc2ncnc3c2c(-c2ccccc2)c(-c2ccccc2)n3Cc2ccccc2)CC1 | – | – | – | > 20 µM | – | –
N=c1c2c3c(n(CCc4ccccc4)c2ncn1C1CCOCC1)CCCC3 | – | – | – | > 20 µM | – | –
N=c1c2c(-c3ccccc3)c(-c3ccccc3)n(CCc3ccccc3)c2ncn1C[C@@H]1CCCC[C@H]1O (relative stereo) | 4.3 min | 0.955 µM | – | 2.72 µM | – | –
COc1ccc(-c2c(-c3ccc(OC)cc3)n(Cc3ccccc3)c3ncn([C@H]4CC[C@H](O)CC4)c(=N)c23)cc1 | – | – | 196 10^-6 cm/s | > 20 µM | – | –

Now from value to compound:

t1/2 [1] | IC50 ([2]; read-out: pIC50 (converted)) | permeability [3] | IC50 ([2]; read-out: IC50) | half-life at 1 h [1] | Papp at 0.5 h [3] | SMILES
9 min | 3.16 µM | > 1000 10^-6 cm/s | – | – | – | N=c1c2c(-c3ccccc3)c(-c3ccccc3)n(Cc3ccccc3)c2ncn1CCCCCO
32.6 min | 1.32 µM | > 1000 10^-6 cm/s | – | – | – | N=c1c2c(-c3ccccc3)c(-c3ccccc3)n(CCc3ccccc3)c2ncn1CCO
2.4 min | 2 µM | > 1000 10^-6 cm/s | – | – | – | N=c1c2c(-c3ccccc3)c(-c3ccccc3)n(Cc3ccccc3)c2ncn1C[C@@H]1CCCC[C@H]1O (relative stereo)
– | – | – | > 20 µM | 113 min | 7.2 ×10⁻⁶ cm/s | N=c1c2c(-c3ccccc3)c(-c3ccccc3)n(Cc3ccccc3)c2ncn1CC1COC1
12.1 min | 25.1 µM | 1196.9 10^-6 cm/s | 25.1 µM | – | – | COc1ccc(CCn2cnc3c(c(-c4ccccc4)c(-c4ccccc4)n3Cc3ccccc3)c2=N)cc1OC
– | 0.251 µM | – | – | – | – | CO[C@H]1CC[C@H](n2cnc3c(c(-c4ccccc4)c(-c4ccccc4)n3Cc3ccccc3)c2=N)CC1
5.3 min | 10.7 µM | > 1000 10^-6 cm/s | – | – | – | N=c1c2c(-c3ccccc3)c(-c3ccccc3)n(Cc3ccccc3)c2ncn1CC1CCOC1 (stereo unspecified)
17.4 min | 0.933 µM | > 1000 10^-6 cm/s | – | – | – | N=c1c2c(-c3ccccc3)c(-c3ccccc3)n(Cc3ccccc3)c2ncn1C[C@@H]1CCCC[C@H]1CO (relative stereo)
14.3 min | 2.95 µM | 1358 10^-6 cm/s | – | – | – | CN(C)CCn1cnc2c(c(-c3ccccc3)c(-c3ccccc3)n2Cc2ccccc2)c1=N
9.5 min | 9.33 µM | > 1000 10^-6 cm/s | – | – | – | COCCn1cnc2c(c(-c3ccccc3)c(-c3ccccc3)n2Cc2ccccc2)c1=N
– | 2.82 µM | – | 2.83 µM | 31.1 min | > 1000 ×10⁻⁶ cm/s | COc1ccc(Cn2c(-c3ccccc3)c(-c3ccccc3)c3c(=N)n(CCO)cnc32)cc1
7.7 min | 4.27 µM | > 1000 10^-6 cm/s | – | – | – | N=c1c2c(-c3ccccc3)c(-c3ccccc3)n(Cc3ccccc3)c2ncn1CCCCO
19.9 min | 2.14 µM | > 1000 10^-6 cm/s | – | – | – | COc1ccc(Cn2c(-c3ccccc3)c(-c3ccccc3)c3c(=N)n(CCCO)cnc32)cc1
29.9 min | 6.61 µM | 445.1 10^-6 cm/s | – | – | – | N=c1c2c(-c3ccccc3)c(-c3ccccc3)n(Cc3ccccc3)c2ncn1CCNc1ccncc1
– | – | 164.7 10^-6 cm/s | > 20 µM | – | – | N=c1c2c(-c3ccccc3)c(-c3ccccc3)n(Cc3ccccc3)c2ncn1CCN
– | 12.6 µM | – | 12.6 µM | 120 min | 320 ×10⁻⁶ cm/s | CN(C)CCCn1cnc2c(c(-c3ccccc3)c(-c3ccccc3)n2Cc2ccccc2)c1=N
7.1 min | 10.7 µM | > 1000 10^-6 cm/s | – | – | – | N=c1c2c(-c3ccccc3)c(-c3ccccc3)n(Cc3ccccc3)c2ncn1CC1CCOCC1
6.5 min | 9.33 µM | > 1000 10^-6 cm/s | – | – | – | N=c1c2c(-c3ccccc3)c(-c3ccccc3)n(Cc3ccccc3)c2ncn1CC1CCCO1 (stereo unspecified)
